In brackets after ≈: the same amount, converted by molar mass. Activity calls are given as the source filed them. The calls are words filed in the database; no cut-off is given here.
Key:
[1] = system: Staphylococcus aureus; assay: Antibacterial activity against methicillin-resistant Staphylococcus aureus USA400 NRS123 clinical isolate after 20 hrs by broth microdilution method; type: functional; conditions: USA400 NRS123, 20 h
Outline: (§1)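 CLSI broth microdilution in cation-adjusted Mueller Hinton broth; compounds serially diluted, triplicate samples; 37 °C, 20 h. MIC read visually as lowest concentration with no visible growth; mean of triplicate determinations reported.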

[2] = system: Staphylococcus aureus; assay: Antibacterial activity against vancomycin-resistant Staphylococcus aureus VRSA4 after 20 hrs by broth microdilution method; type: functional; conditions: VRSA4, 20 h; outline: as §1
[3] = system: Staphylococcus aureus; assay: Bactericidal activity against Staphylococcus aureus RN4220 NRS107 clinical isolate after 18 hrs by broth microdilution method; type: functional; conditions: RN4220 NRS107, 18 h
Outline: (§2)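 From MIC wells without visible growth, 5 uL spotted onto Tryptic soy agar, incubated 37 °C for at least 18 h; MBC taken as lowest concentration giving 99.9% growth inhibition.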

[4] = system: Staphylococcus aureus; assay: Bactericidal activity against methicillin-resistant Staphylococcus aureus USA200 NRS383 clinical isolate after 18 hrs by broth microdilution method; type: functional; conditions: USA200 NRS383, 18 h; outline: as §2
[5] = system: Staphylococcus aureus; assay: Bactericidal activity against methicillin-resistant Staphylococcus aureus USA300 NRS384 clinical isolate after 18 hrs by broth microdilution method; type: functional; conditions: USA300 NRS384, 18 h; outline: as §2
[6] = system: Staphylococcus aureus; assay: Antibacterial activity against methicillin-resistant Staphylococcus aureus USA100 NRS382 clinical isolate after 20 hrs by broth microdilution method; type: functional; conditions: USA100 NRS382, 20 h; outline: as §1
[7] = system: Staphylococcus aureus; assay: Antibacterial activity against methicillin-resistant Staphylococcus aureus USA100 NRS382 clinical isolate preincubated followed by bacterial subculturing for 2 weeks; type: functional
[8] = system: Staphylococcus aureus; assay: Antibacterial activity against Staphylococcus aureus RN4220 NRS107 clinical isolate after 20 hrs by broth microdilution method; type: functional; conditions: RN4220 NRS107, 20 h; outline: as §1
[9] = system: Staphylococcus aureus; assay: Antibacterial activity against methicillin-resistant Staphylococcus aureus USA300 NRS384 clinical isolate after 20 hrs by broth microdilution method; type: functional; conditions: USA300 NRS384, 20 h; outline: as §1
[10] = system: Staphylococcus aureus; assay: Antibacterial activity against methicillin-resistant Staphylococcus aureus USA200 NRS383 clinical isolate after 20 hrs by broth microdilution method; type: functional; conditions: USA200 NRS383, 20 h; outline: as §1
[11] = system: Staphylococcus aureus; assay: Antibacterial activity against methicillin-resistant Staphylococcus aureus USA400 NRS123 clinical isolate preincubated followed by bacterial subculturing for 2 weeks; type: functional
[12] = system: Staphylococcus aureus; assay: Antibacterial activity against methicillin-resistant Staphylococcus aureus USA300 NRS384 clinical isolate preincubated followed by bacterial subculturing for 2 weeks; type: functional
[13] = system: Staphylococcus aureus; assay: Bactericidal activity against vancomycin-resistant Staphylococcus aureus VRSA4 after 18 hrs by broth microdilution method; type: functional; conditions: VRSA4, 18 h; outline: as §2
[14] = system: Staphylococcus aureus; assay: Bactericidal activity against methicillin-resistant Staphylococcus aureus USA100 NRS382 clinical isolate after 18 hrs by broth microdilution method; type: functional; conditions: USA100 NRS382, 18 h; outline: as §2
[15] = system: Staphylococcus aureus; assay: Bactericidal activity against vancomycin-resistant Staphylococcus aureus VRSA10 after 18 hrs by broth microdilution method; type: functional; conditions: VRSA10, 18 h; outline: as §2
[16] = system: Staphylococcus aureus; assay: Bactericidal activity against methicillin-resistant Staphylococcus aureus USA400 NRS123 clinical isolate after 18 hrs by broth microdilution method; type: functional; conditions: USA400 NRS123, 18 h; outline: as §2
[17] = system: Staphylococcus aureus; assay: Antibacterial activity against vancomycin-resistant Staphylococcus aureus VRSA10 after 20 hrs by broth microdilution method; type: functional; conditions: VRSA10, 20 h; outline: as §1
[18] = system: Staphylococcus aureus; assay: Antibacterial activity against methicillin-resistant Staphylococcus aureus USA200 NRS383 clinical isolate preincubated followed by bacterial subculturing for 2 weeks; type: functional
[19] = Half life in human liver microsomes in presence of NADPH by LC-MS/MS method; type: ADME, microsome
[20] = Intrinsic clearance in human liver microsomes in presence of NADPH by LC-MS/MS method; type: ADME, microsome; conditions: read-out: CLH
[21] = Apparent permeability across basolateral to apical side in human Caco2 cells at 10 uM after 2 hrs by LC-MS/MS method; type: ADME, cell-based; conditions: Caco-2
[22] = system: Staphylococcus aureus; assay: Bactericidal activity against methicillin-resistant Staphylococcus aureus USA400 assessed as time required to reduce log10CFU of bacterial load at 4 times MIC by time kill assay; type: functional

Row | Compound | MIC [1] [µg/mL] | MIC [2] [µg/mL] | MBC [3] [µg/mL] | MBC [4] [µg/mL] | MBC [5] [µg/mL] | MIC [6] [µg/mL] | Activity [7] | MIC [8] [µg/mL] | MIC [9] [µg/mL] | MIC [10] [µg/mL] | Activity [11] | Activity [12] | MBC [13] [µg/mL] | MBC [14] [µg/mL] | MBC [15] [µg/mL] | MBC [16] [µg/mL] | MIC [17] [µg/mL] | Activity [18] | also measured
1 | C/C(=N\NC(=N)N)c1ccc(NC(=O)c2cc(-c3ccccc3)n(C)n2)cc1 | > 32 | – | – | – | – | – | – | – | – | – | – | – | – | – | – | – | – | – | –
2 | C/C(=N\NC(=N)N)c1ccc(NC(=O)c2ccc3c(c2)OCCN3C)cc1 | 16 (≈ 43.7 µM) | – | – | – | – | – | – | – | – | – | – | – | – | – | – | – | – | – | –
3 | CCCCCCCOc1ccc(NC(=O)Nc2ccc(/C(C)=N/NC(=N)N)cc2)cc1 | 16 (≈ 37.7 µM) | 8 (≈ 18.8 µM) | 8 (≈ 18.8 µM) | 8 (≈ 18.8 µM) | 16 (≈ 37.7 µM) | 16 (≈ 37.7 µM) | Active | 8 (≈ 18.8 µM) | 16 (≈ 37.7 µM) | 8 (≈ 18.8 µM) | Active | Active | 8 (≈ 18.8 µM) | 16 (≈ 37.7 µM) | 16 (≈ 37.7 µM) | 16 (≈ 37.7 µM) | 16 (≈ 37.7 µM) | Active | –
4 | C/C(=N\NC(=N)N)c1ccc(NC(=O)Nc2ccc(I)cc2)cc1 | 10 (≈ 22.9 µM) | – | – | – | – | – | – | – | – | – | – | – | – | – | – | – | – | – | –
5 | C/C(=N\NC(=N)N)c1ccc(NC(=O)c2cc(C)oc2C)cc1 | 24 (≈ 76.6 µM) | – | – | – | – | – | – | – | – | – | – | – | – | – | – | – | – | – | –
6 | COc1ccc(C(=O)Nc2ccc(/C(C)=N/NC(=N)N)cc2)cc1OC | 16 (≈ 45 µM) | – | – | – | – | – | – | – | – | – | – | – | – | – | – | – | – | – | –
7 | CCCCc1ccc(NC(=O)Nc2ccc(/C(C)=N/NC(=N)N)cc2)cc1 | 8 (≈ 21.8 µM) | – | – | – | – | – | – | – | – | – | – | – | – | – | – | – | – | – | half-life [19]: 13 min; microsomal CLint [20]: 190 µL/min/mg
8 | CCCOc1ccc(NC(=O)Nc2ccc(/C(C)=N/NC(=N)N)cc2)cc1 | 4 (≈ 10.9 µM) | 8 (≈ 21.7 µM) | 8 (≈ 21.7 µM) | 16 (≈ 43.4 µM) | 16 (≈ 43.4 µM) | 8 (≈ 21.7 µM) | Active | 8 (≈ 21.7 µM) | 8 (≈ 21.7 µM) | 8 (≈ 21.7 µM) | Active | Active | 8 (≈ 21.7 µM) | 8 (≈ 21.7 µM) | 16 (≈ 43.4 µM) | 16 (≈ 43.4 µM) | 8 (≈ 21.7 µM) | Active | –
9 | CCCCOc1ccc(NC(=O)Nc2ccc(/C(C)=N/NC(=N)N)cc2)cc1 | 8 (≈ 20.9 µM) | 16 (≈ 41.8 µM) | > 64 | 32 (≈ 83.7 µM) | 16 (≈ 41.8 µM) | 16 (≈ 41.8 µM) | Active | 16 (≈ 41.8 µM) | 16 (≈ 41.8 µM) | 16 (≈ 41.8 µM) | Active | Active | 16 (≈ 41.8 µM) | 16 (≈ 41.8 µM) | 32 (≈ 83.7 µM) | 32 (≈ 83.7 µM) | 16 (≈ 41.8 µM) | Active | half-life [19]: 65.5 min; microsomal CLint [20]: 51 µL/min/mg
10 | CNC(=C[N+](=O)[O-])NCCSCc1ccc(CN(C)C)o1 [RANITIDINE] | – | – | – | – | – | – | – | – | – | – | – | – | – | – | – | – | – | – | Papp B→A at 2 h, 10 µM [21]: 2.31 ×10⁻⁶ cm/s
11 | C/C(=N\NC(=N)N)c1ccc(NC(=O)Nc2ccc(OCC3CCC3)cc2)cc1 | 16 (≈ 40.6 µM) | 16 (≈ 40.6 µM) | 16 (≈ 40.6 µM) | 32 (≈ 81.1 µM) | 16 (≈ 40.6 µM) | 16 (≈ 40.6 µM) | Active | 16 (≈ 40.6 µM) | 16 (≈ 40.6 µM) | 16 (≈ 40.6 µM) | Active | Active | 16 (≈ 40.6 µM) | 16 (≈ 40.6 µM) | 32 (≈ 81.1 µM) | 32 (≈ 81.1 µM) | 16 (≈ 40.6 µM) | Active | –
12 | C/C(=N\NC(=N)N)c1ccc(NC(=O)Nc2ccc(OCCCC(C)C)cc2)cc1 | 4 (≈ 9.74 µM) | 4 (≈ 9.74 µM) | 4 (≈ 9.74 µM) | 8 (≈ 19.5 µM) | 8 (≈ 19.5 µM) | 4 (≈ 9.74 µM) | Active | 4 (≈ 9.74 µM) | 8 (≈ 19.5 µM) | 4 (≈ 9.74 µM) | Active | Active | 4 (≈ 9.74 µM) | 8 (≈ 19.5 µM) | 4 (≈ 9.74 µM) | 8 (≈ 19.5 µM) | 4 (≈ 9.74 µM) | Active | Time [22]: <=4 hr
13 | CCCCCCCCCOc1ccc(NC(=O)Nc2ccc(/C(C)=N/NC(=N)N)cc2)cc1 | 32 (≈ 70.7 µM) | 16 (≈ 35.4 µM) | 64 (≈ 141 µM) | 32 (≈ 70.7 µM) | 32 (≈ 70.7 µM) | 32 (≈ 70.7 µM) | Active | 32 (≈ 70.7 µM) | 32 (≈ 70.7 µM) | 16 (≈ 35.4 µM) | Active | Active | 16 (≈ 35.4 µM) | 32 (≈ 70.7 µM) | 32 (≈ 70.7 µM) | 64 (≈ 141 µM) | 32 (≈ 70.7 µM) | Active | –
14 | C/C(=N\NC(=N)N)c1ccc(NC(=O)Nc2ccc(OCC(C)C)cc2)cc1 | 8 (≈ 20.9 µM) | 4 (≈ 10.5 µM) | 4 (≈ 10.5 µM) | 4 (≈ 10.5 µM) | 8 (≈ 20.9 µM) | 8 (≈ 20.9 µM) | Active | 4 (≈ 10.5 µM) | 4 (≈ 10.5 µM) | 4 (≈ 10.5 µM) | Active | Active | 8 (≈ 20.9 µM) | 8 (≈ 20.9 µM) | 8 (≈ 20.9 µM) | 16 (≈ 41.8 µM) | 4 (≈ 10.5 µM) | Active | –
